{"source": "ChEMBL document CHEMBL1153772", "about": "(J Nat Prod, 2009)", "key": {"HOP-62": {"test_system": "HOP-62", "assay": "Cytotoxicity against human HOP62 cells assessed cell growth", "type": "functional"}, "NCI-H322M": {"test_system": "NCI-H322M", "assay": "Cytotoxicity against human NCI-H322M cells assessed cell growth", "type": "functional"}, "Homo sapiens [1]": {"organism": "Homo sapiens", "assay": "Stability in human plasma assessed as compound remaining at 40 uM after 3 hrs in presence of PBS and inorganic phosphate buffer"}, "Homo sapiens [2]": {"organism": "Homo sapiens", "assay": "Unbound fraction in human plasma at 1 uM"}, "CCRF-CEM": {"test_system": "CCRF-CEM", "assay": "Cytotoxicity against human CCRF-CEM cells assessed cell growth", "type": "functional"}, "[3]": {"assay": "Unbound fraction in mouse plasma at 1 uM", "type": "ADME, cell-free"}, "T47D": {"test_system": "T47D", "assay": "Cytotoxicity against human T47D cells assessed cell growth", "type": "functional"}, "[4]": {"assay": "Permeability at 50 uM at pH 6.2 by PAMPA"}, "KM12": {"test_system": "KM12", "assay": "Cytotoxicity against human KM12 cells assessed cell growth", "type": "functional"}, "IGROV-1": {"test_system": "IGROV-1", "assay": "Cytotoxicity against human IGROV1 cells assessed cell growth", "type": "functional"}, "[5]": {"assay": "Permeability at 50 uM at pH 5 by PAMPA", "type": "ADME", "conditions": "read-out: permeability"}, "MDA-MB-435": {"test_system": "MDA-MB-435", "assay": "Cytotoxicity against human MDA-MB-435 cells assessed cell growth", "type": "functional"}, "ACHN": {"test_system": "ACHN", "assay": "Cytotoxicity against human ACHN cells assessed cell growth", "type": "functional"}, "[6]": {"assay": "Solubility at pH 6.2", "type": "physicochemical", "conditions": "buffer"}, "DU-145": {"test_system": "DU-145", "assay": "Cytotoxicity against human DU145 cells assessed cell growth", "type": "functional"}, "NCI-H23": {"test_system": "NCI-H23", "assay": "Cytotoxicity against human NCI-H23 cells assessed cell growth", "type": "functional"}, "PANC-1": {"test_system": "PANC-1", "assay": "Cell cycle arrest in human PANC1 cells assessed as accumulation of cells at G1 phase at <=46.5 after 24 hrs by propidium iodide staining method", "type": "functional, cell-based", "procedure,_shortened": "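PANC-1 cells in RPMI 1640 with 10% FBS, HEPES, antibiotics, glutamine, pyruvate and glucose, at 37°C in 5% CO2, exposed to varying compound concentrations for 24 h alongside methanol vehicle and paclitaxel positive controls. Cells then ethanol-fixed and stained with 0.02 mg/mL propidium iodide plus 0.1 mg/mL RNase A. Flow cytometry collected 10,000 events per sample, and DNA histograms were modelled for phase distribution.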"}, "SW-620": {"test_system": "SW-620", "assay": "Cytotoxicity against human SW620 cells assessed cell growth", "type": "functional"}, "HL-60(TB)": {"test_system": "HL-60(TB)", "assay": "Cytotoxicity against human HL-60(TB) cells assessed cell growth", "type": "functional", "procedure,_shortened": "(§1)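 IC50 value derived from at least three separate assay runs per sample.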"}, "[7]": {"assay": "Stability in PBS and inorganic phosphate at 40 uM after 3 hrs", "type": "physicochemical", "conditions": "read-out: Stability"}, "[8]": {"assay": "Metabolic stability in human liver microsomes assessed as compound metabolized at 1 uM in the presence of NADPH", "type": "ADME, Microsome", "conditions": "read-out: Activity"}, "SF-539": {"test_system": "SF-539", "assay": "Cytotoxicity against human SF539 cells assessed cell growth", "type": "functional"}, "[9]": {"assay": "Metabolic satbility in human liver microsomes assessed as compound remaining at 1 uM after 60 min in the presence of NADPH", "type": "ADME, Microsome", "conditions": "read-out: Stability"}, "UACC-62": {"test_system": "UACC-62", "assay": "Cytotoxicity against human UACC62 cells assessed cell growth", "type": "functional"}, "HOP-92": {"test_system": "HOP-92", "assay": "Cytotoxicity against human HOP92 cells assessed cell growth", "type": "functional"}, "SK-OV-3": {"test_system": "SK-OV-3", "assay": "Cytotoxicity against human SKOV3 cells assessed cell growth", "type": "functional"}, "MDA-MB-231": {"test_system": "MDA-MB-231", "assay": "Cytotoxicity against human MDA-MB-231 cells assessed cell growth", "type": "functional"}, "NCI/ADR-RES [10]": {"test_system": "NCI/ADR-RES", "assay": "Cytotoxicity against human NCI/ADR-RES cells assessed cell growth", "type": "functional"}, "[11]": {"assay": "Permeability at 50 uM at pH 7.4 by PAMPA", "type": "ADME", "conditions": "read-out: permeability"}, "UO-31": {"test_system": "UO-31", "assay": "Cytotoxicity against human UO31 cells assessed cell growth", "type": "functional"}, "MCF7": {"test_system": "MCF7", "assay": "Cytotoxicity against human MCF7 cells assessed cell growth", "type": "functional"}, "[12]": {"assay": "Metabolic satbility in mouse liver microsomes assessed as compound remaining at 1 uM after 60 min in the absence of NADPH", "type": "ADME, Microsome", "conditions": "read-out: Stability"}, "DLD-1": {"test_system": "DLD-1", "assay": "Cytotoxicity against human DLD1 cells", "type": "functional, cell-based", "procedure,_shortened": "as §1"}, "[13]": {"assay": "Protein binding in mouse plasma at 10 uM", "type": "ADME, cell-free", "conditions": "read-out: PPB (converted)"}, "EKVX": {"test_system": "EKVX", "assay": "Cytotoxicity against human EKVX cells assessed cell growth", "type": "functional"}, "786-0": {"test_system": "786-0", "assay": "Cytotoxicity against human 786-0 cells assessed cell growth", "type": "functional"}, "[14]": {"assay": "Solubility at pH 7.4", "type": "physicochemical", "conditions": "buffer"}, "TK-10": {"test_system": "TK-10", "assay": "Cytotoxicity against human TK10 cells assessed cell growth", "type": "functional"}, "SK-MEL-5": {"test_system": "SK-MEL-5", "assay": "Cytotoxicity against human SK-MEL-5 cells assessed cell growth", "type": "functional"}, "NCI-H522": {"test_system": "NCI-H522", "assay": "Cytotoxicity against human NCI-H522 cells assessed cell growth", "type": "functional"}, "BT-549": {"test_system": "BT-549", "assay": "Cytotoxicity against human BT549 cells assessed cell growth", "type": "functional"}, "NCI/ADR-RES [15]": {"test_system": "NCI/ADR-RES", "assay": "Cytotoxicity against human NCI/ADR-RES cells", "type": "functional, cell-based", "procedure,_shortened": "as §1"}, "[16]": {"assay": "Metabolic stability in mouse liver microsomes assessed as compound metabolized at 1 uM in the presence of NADPH", "type": "ADME, Microsome", "conditions": "read-out: Activity"}, "MIA PaCa-2": {"test_system": "MIA PaCa-2", "assay": "Cytotoxicity against human MIAPaCa2 cells", "type": "functional, cell-based", "procedure,_shortened": "as §1"}, "HCC 2998": {"test_system": "HCC 2998", "assay": "Cytotoxicity against human HCC2998 cells assessed cell growth", "type": "functional"}, "Nucleic Acid": {"test_system": "Nucleic Acid", "assay": "Displacement of ethidium bromide from DNA", "type": "nucleic-acid assay"}}, "note": "The source made the active and inactive calls. The rule behind the calls is not given here.", "data": [{"smiles": "CC(=O)N(C)CCc1cc(Br)c(OCCCNc2ncn(C)c3ncnc2-3)c(Br)c1", "note": "[APHROCALLISTIN]", "values": [{"measurement": "Activity", "setting": "HOP-62", "value": 71.38, "unit": "%"}, {"measurement": "Activity", "setting": "NCI-H322M", "value": 76.48, "unit": "%"}, {"measurement": "remaining at 3 h, 40 µM", "setting": "Homo sapiens [1]", "value": 76.6, "unit": "%"}, {"measurement": "fraction unbound at 1 µM", "setting": "Homo sapiens [2]", "value": 0.044}, {"measurement": "Activity", "setting": "CCRF-CEM", "value": 80.24, "unit": "%"}, {"measurement": "fraction unbound at 1 µM", "setting": "[3]", "value": 0.15}, {"measurement": "Activity", "setting": "T47D", "value": 26.91, "unit": "%"}, {"measurement": "Papp at 50 µM", "setting": "[4]", "value": 201, "unit": "×10⁻⁶ cm/s"}, {"measurement": "Activity", "setting": "KM12", "value": 88.97, "unit": "%"}, {"measurement": "Activity", "setting": "IGROV-1", "value": 64.84, "unit": "%"}, {"measurement": "Papp at 50 µM", "setting": "[5]", "value": 33, "unit": "×10⁻⁶ cm/s"}, {"measurement": "Activity", "setting": "MDA-MB-435", "value": 62.57, "unit": "%"}, {"measurement": "Activity", "setting": "ACHN", "value": 69.23, "unit": "%"}, {"measurement": "solubility", "setting": "[6]", "value": "> 267", "unit": "µg/mL"}, {"measurement": "Activity", "setting": "DU-145", "value": 102.31, "unit": "%"}, {"measurement": "Activity", "setting": "NCI-H23", "value": 42.18, "unit": "%"}, {"measurement": "Activity", "setting": "PANC-1", "value": "Active"}, {"measurement": "Activity", "setting": "SW-620", "value": 89.87, "unit": "%"}, {"measurement": "Activity", "setting": "HL-60(TB)", "value": 39.94, "unit": "%"}, {"measurement": "remaining at 3 h, 40 µM", "setting": "[7]", "value": 76.5, "unit": "%"}, {"measurement": "metabolised at 1 µM", "setting": "[8]", "value": 96.9, "unit": "%"}, {"measurement": "Activity", "setting": "SF-539", "value": 80.09, "unit": "%"}, {"measurement": "remaining at 1 h, 1 µM", "setting": "[9]", "value": 3.08, "unit": "%"}, {"measurement": "Activity", "setting": "UACC-62", "value": 79.32, "unit": "%"}, {"measurement": "Activity", "setting": "HOP-92", "value": 75.25, "unit": "%"}, {"measurement": "Activity", "setting": "SK-OV-3", "value": 94.44, "unit": "%"}, {"measurement": "Activity", "setting": "MDA-MB-231", "value": 74.94, "unit": "%"}, {"measurement": "Activity", "setting": "NCI/ADR-RES [10]", "value": 72.89, "unit": "%"}, {"measurement": "Papp at 50 µM", "setting": "[11]", "value": 321, "unit": "×10⁻⁶ cm/s"}, {"measurement": "Activity", "setting": "UO-31", "value": 79.45, "unit": "%"}, {"measurement": "Activity", "setting": "MCF7", "value": 39.83, "unit": "%"}, {"measurement": "remaining at 1 h, 1 µM", "setting": "[12]", "value": 103, "unit": "%"}, {"measurement": "IC50", "setting": "DLD-1", "value": 7.5, "unit": "µM"}, {"measurement": "fraction unbound at 10 µM", "setting": "[13]", "value": 0.309}, {"measurement": "Activity", "setting": "EKVX", "value": 45.38, "unit": "%"}, {"measurement": "Activity", "setting": "786-0", "value": 70.65, "unit": "%"}, {"measurement": "solubility", "setting": "[14]", "value": "> 267", "unit": "µg/mL"}, {"measurement": "Activity", "setting": "TK-10", "value": 89.47, "unit": "%"}, {"measurement": "Activity", "setting": "SK-MEL-5", "value": 20, "unit": "%"}, {"measurement": "Activity", "setting": "NCI-H522", "value": 36.6, "unit": "%"}, {"measurement": "Activity", "setting": "BT-549", "value": 56.49, "unit": "%"}, {"measurement": "IC50", "setting": "NCI/ADR-RES [15]", "value": 34.3, "unit": "µM"}, {"measurement": "metabolised at 1 µM", "setting": "[16]", "value": 98.6, "unit": "%"}, {"measurement": "IC50", "setting": "MIA PaCa-2", "value": 26.6, "unit": "µM"}, {"measurement": "Activity", "setting": "HCC 2998", "value": 65.57, "unit": "%"}, {"measurement": "Activity", "setting": "Nucleic Acid", "value": "inactive"}]}]}
